How the values were obtained:
Prothrombin [1] = target: T1, Prothrombin (Homo sapiens, UniProt P00734); assay: Binding affinity against thrombin
How it was run: (§1)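 Human α-thrombin or human γ-thrombin was assayed with S-2238 (H-D-Phe-Pip-Arg-pNA), with velocity measured over 2 min at 25 °C. A 2 h preincubation screened for slow binding. For competitive inhibitors, Ki came from Lineweaver–Burk plots at five substrate concentrations over 10-fold around Km; slow binders were fitted to the slow-binding rate equations. At least five points were run in duplicate.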

[2] = target: Plasma kallikrein (Homo sapiens) (UniProt P03952); assay: Binding affinity against plasma kallikrein
[3] = Binding affinity against protein Ca
How it was run: (§2)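 Chromogenic pNA assays used human plasma factor Xa with S-2222, human plasmin with S-2251, human kidney urokinase with S-2444, and human plasma activated protein C with S-2366. Rates were read over 2 min at 25 °C. A 2 h enzyme–inhibitor preincubation tested for slow binding. For non-slow binders, Ki came from Lineweaver–Burk plots at five substrate levels over a 10-fold range around Km, using at least five points in duplicate.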

Prothrombin [4] = target: T1, Prothrombin; assay: Binding affinity against alpha thrombin; how it was run: as §1
Plasminogen [5] = target: T2, Plasminogen (Homo sapiens, UniProt P00747); assay: Binding affinity against plasmin; how it was run: as §2
Cathepsin G = target: T3, Cathepsin G (Homo sapiens, UniProt P08311); assay: Binding affinity against cathepsin G
T3 sequence (P08311 whole entry): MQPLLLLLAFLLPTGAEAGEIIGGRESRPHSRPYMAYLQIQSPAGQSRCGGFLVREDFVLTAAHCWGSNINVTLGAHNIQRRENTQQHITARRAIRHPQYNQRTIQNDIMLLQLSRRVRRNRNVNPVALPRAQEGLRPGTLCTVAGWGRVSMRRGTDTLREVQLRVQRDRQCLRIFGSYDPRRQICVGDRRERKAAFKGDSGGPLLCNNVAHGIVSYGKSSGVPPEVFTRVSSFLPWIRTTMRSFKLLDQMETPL

Chymotrypsinogen A = Chymotrypsinogen A (Bos taurus, UniProt P00766); assay: Binding affinity against Chymotrypsin
How it was run: (§3)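 Enzymes: bovine pancreatic α-chymotrypsin with S-2586 (MeO-Suc-Arg-Pro-Tyr-pNA), human plasma kallikrein with S-2288, porcine pancreatic elastase with Suc-Ala-Ala-Ala-pNA, and bovine pancreatic trypsin. Initial velocity was read at 25 °C over 2 min. A 2 h preincubation was used to screen for slow binding. For competitive inhibitors, Ki came from Lineweaver–Burk plots at five substrate concentrations spanning 10-fold around Km, using at least five points in duplicate.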

Coagulation factor X = Coagulation factor X (Homo sapiens, UniProt P00742); assay: Binding affinity against Coagulation factor X; how it was run: as §2
Serine protease 1 = target: T4, Serine protease 1 (Bos taurus, UniProt P00760); assay: Binding affinity against Trypsin; how it was run: as §3
T4 sequence (P00760 whole entry): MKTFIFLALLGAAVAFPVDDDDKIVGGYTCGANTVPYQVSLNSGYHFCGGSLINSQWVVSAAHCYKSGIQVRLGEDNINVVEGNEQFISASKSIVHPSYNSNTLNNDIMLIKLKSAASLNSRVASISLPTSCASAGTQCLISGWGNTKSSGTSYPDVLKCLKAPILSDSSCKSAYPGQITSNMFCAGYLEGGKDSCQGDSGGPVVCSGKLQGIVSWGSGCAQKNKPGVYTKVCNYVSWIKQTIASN

[6] = target: Urokinase-type plasminogen activator (Homo sapiens, UniProt P00749); assay: Binding affinity against Urokinase plasminogen activator; how it was run: as §2
Prothrombin [7] = target: T1, Prothrombin; assay: Binding affinity against gamma thrombin; how it was run: as §1
Prothrombin [8] = target: T1, Prothrombin; assay: Concentration of inhibitor required to produce a 2-fold prolongation in Thrombin time (TT)
How it was run: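 Pooled citrated normal human plasma was incubated with inhibitor for 1 min at 37 °C; the inhibitor was serially diluted in buffer from a DMSO stock. Human α-thrombin was then added from a 5 units/mL solution in 50 mM sodium phosphate, 0.1% PEG, pH 7.4. Clotting was timed on a coagulometer, and the concentration that doubled the thrombin time was determined in duplicate.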

[9] = Concentration of inhibitor required to produce a 2-fold prolongation in activated partial Thromboplastin time (APTT) in human plasma; assay type: functional
How it was run: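 Pooled citrated normal human plasma, APTT reagent and inhibitor were incubated for 5 min at 37 °C. Clotting was started with CaCl2 from a 25 mM aqueous solution and timed on a coagulometer. The inhibitor concentration that doubled the APTT was determined in duplicate.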

Plasminogen [10] = target: T2, Plasminogen; assay: Binding affinity against Plasmin; how it was run: as §2

Plasma kallikrein (Homo sapiens), sequence (P03952 whole entry, looked up): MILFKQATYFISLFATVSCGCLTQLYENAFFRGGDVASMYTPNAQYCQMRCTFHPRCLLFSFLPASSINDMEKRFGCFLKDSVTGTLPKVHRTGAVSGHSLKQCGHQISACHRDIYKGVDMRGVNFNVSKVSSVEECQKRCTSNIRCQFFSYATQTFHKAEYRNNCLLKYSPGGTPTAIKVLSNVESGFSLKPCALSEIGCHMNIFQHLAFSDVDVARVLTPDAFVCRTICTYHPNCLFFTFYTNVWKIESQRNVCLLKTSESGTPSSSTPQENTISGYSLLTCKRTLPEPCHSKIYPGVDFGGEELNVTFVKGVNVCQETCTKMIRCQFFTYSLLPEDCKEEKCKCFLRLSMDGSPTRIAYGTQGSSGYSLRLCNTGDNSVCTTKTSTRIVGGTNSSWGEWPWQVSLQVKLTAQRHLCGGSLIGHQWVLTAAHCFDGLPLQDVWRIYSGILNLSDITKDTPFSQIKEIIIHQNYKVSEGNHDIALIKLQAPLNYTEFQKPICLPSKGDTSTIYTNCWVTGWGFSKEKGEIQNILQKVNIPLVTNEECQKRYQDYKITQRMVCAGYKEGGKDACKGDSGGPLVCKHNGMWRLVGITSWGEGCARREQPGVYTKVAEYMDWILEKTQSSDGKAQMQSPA
T2 sequence (P00747 97-580 limits assumed): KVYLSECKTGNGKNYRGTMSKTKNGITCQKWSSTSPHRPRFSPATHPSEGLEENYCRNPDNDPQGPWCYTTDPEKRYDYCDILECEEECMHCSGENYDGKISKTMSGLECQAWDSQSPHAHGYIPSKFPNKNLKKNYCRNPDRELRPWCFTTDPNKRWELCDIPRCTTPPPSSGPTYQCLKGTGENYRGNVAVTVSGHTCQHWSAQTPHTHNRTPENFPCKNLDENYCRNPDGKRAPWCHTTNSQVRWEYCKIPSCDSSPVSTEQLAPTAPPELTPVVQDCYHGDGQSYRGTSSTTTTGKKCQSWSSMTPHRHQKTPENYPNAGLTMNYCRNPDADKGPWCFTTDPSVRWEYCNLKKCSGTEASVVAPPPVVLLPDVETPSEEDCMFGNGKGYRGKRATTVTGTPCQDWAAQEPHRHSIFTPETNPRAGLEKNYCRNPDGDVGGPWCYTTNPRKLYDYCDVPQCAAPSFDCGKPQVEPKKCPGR
T2 sequence (P00747 581-810 limits assumed): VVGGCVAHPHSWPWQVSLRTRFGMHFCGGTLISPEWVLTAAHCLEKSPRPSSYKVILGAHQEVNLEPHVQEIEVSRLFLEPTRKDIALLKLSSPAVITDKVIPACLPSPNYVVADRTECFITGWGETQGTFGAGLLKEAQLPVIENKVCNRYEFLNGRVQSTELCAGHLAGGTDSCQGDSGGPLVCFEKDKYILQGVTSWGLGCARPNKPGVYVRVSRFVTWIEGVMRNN
Coagulation factor X, sequence (P00742 41-179 limits assumed): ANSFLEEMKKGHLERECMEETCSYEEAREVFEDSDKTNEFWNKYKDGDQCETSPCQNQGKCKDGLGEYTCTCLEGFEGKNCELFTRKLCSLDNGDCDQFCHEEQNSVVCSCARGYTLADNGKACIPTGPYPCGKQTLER
Coagulation factor X, sequence (P00742 235-488 limits assumed): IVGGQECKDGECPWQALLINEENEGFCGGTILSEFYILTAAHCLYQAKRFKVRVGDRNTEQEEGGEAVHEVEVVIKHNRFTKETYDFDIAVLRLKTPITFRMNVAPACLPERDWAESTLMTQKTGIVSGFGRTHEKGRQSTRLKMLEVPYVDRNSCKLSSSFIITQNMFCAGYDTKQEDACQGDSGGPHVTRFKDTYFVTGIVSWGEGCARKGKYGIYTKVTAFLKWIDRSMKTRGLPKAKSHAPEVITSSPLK

Row | SMILES | Ki (Prothrombin [1]) [nM] | Ki [2] [nM] | Ki [3] [nM] | Ki (Prothrombin [4]) [nM] | Ki (Plasminogen [5]) [nM] | Ki (Chymotrypsinogen A) [nM] | Ki (Serine protease 1) [nM] | Ki [6] [nM] | Ki (Prothrombin [7]) [nM] | TT (Prothrombin [8]) [µM] | APTT [9] [µM] | further results
1 | CCCCCC(NC(=O)[C@@H]1CCCN1C(=O)[C@@H](NC(=O)OCc1ccccc1)C(c1ccccc1)c1ccccc1)B1O[C@@H]2CC3CC(C3(C)C)[C@]2(C)O1 (stereo partly specified) | 42 | 160000 | 53000 | 42 | 24000 | 1200 | 450 | 540000 | 27 | – | – | Ki (Cathepsin G): 14300 nM; Ki (Coagulation factor X): 13000 nM
2 | COCCC(NC(=O)[C@@H]1CCCN1C(=O)[C@H](Cc1ccccc1)NC(=O)OCc1ccccc1)B1O[C@@H]2CC3CC(C3(C)C)[C@]2(C)O1 (stereo partly specified) | 21 | – | – | – | – | – | – | – | – | – | – | –
3 | CCCCCC(NC(=O)[C@@H]1CCCN1C(=O)[C@H](Cc1ccccc1)NC(=O)OCc1ccccc1)B1O[C@@H]2CC3CC(C3(C)C)[C@]2(C)O1 (stereo in doubt; 3) [listing 1 of 2 here] | – | – | – | – | – | – | – | – | – | 0.54 | – | –
4 | CC1(C)C2CC1[C@]1(C)OB(C(CCCl)NC(=O)[C@@H]3CCCN3C(=O)[C@H](Cc3ccccc3)NC(=O)OCc3ccccc3)O[C@@H]1C2 (stereo partly specified) | 29 | – | – | – | – | – | – | – | – | – | – | –
5 | CC1(C)C2CC1[C@]1(C)OB(C(CCC3OCCO3)NC(=O)[C@@H]3CCCN3C(=O)[C@H](Cc3ccccc3)NC(=O)OCc3ccccc3)O[C@@H]1C2 (stereo partly specified) | 25 | – | – | – | – | – | – | – | – | 3.4 | 18 | –
6 | CCCCCC(NC(=O)[C@@H]1CCCN1C(=O)[C@H](Cc1ccccc1)NC(=O)OCc1ccccc1)B1O[C@@H]2CC3CC(C3(C)C)[C@]2(C)O1 (stereo in doubt; 21) | 100 | – | – | – | – | – | – | – | – | – | – | –
7 | CCC(NC(=O)[C@@H]1CCCN1C(=O)[C@H](Cc1ccccc1)NC(=O)OCc1ccccc1)B1O[C@@H]2CC3CC(C3(C)C)[C@]2(C)O1 (stereo partly specified) | 1000 | – | – | – | – | – | – | – | – | – | – | –
8 | CCCCCC(NC(=O)[C@@H]1CCCN1C(=O)[C@H](Cc1ccccc1)NC(=O)OCc1ccccc1)B1O[C@@H]2CC3CC(C3(C)C)[C@]2(C)O1 (stereo in doubt; 3) [listing 2 of 2 here] | 19 | 120000 | 1600 | 19 | 2900 | 115 | 320 | 23000 | 19 | – | 2.3 | Ki (Coagulation factor X): 580 nM
9 | Cc1ccc(CCC(NC(=O)[C@@H]2CCCN2C(=O)[C@H](Cc2ccccc2)NC(=O)OCc2ccccc2)B2O[C@@H]3CC4CC(C4(C)C)[C@]3(C)O2)cc1 (stereo partly specified) | 20 | – | – | – | – | – | – | – | – | – | – | –
10 | COCCC[C@@H](NC(=O)[C@@H]1CCCN1C(=O)[C@@H](Cc1ccccc1)NC(=O)OCc1ccccc1)B1O[C@@H]2CC3CC(C3(C)C)[C@]2(C)O1 (stereo in doubt; 9b) | 7 | – | – | – | – | – | – | – | – | – | – | –
11 | CC1(C)C2CC1[C@]1(C)OB(C(CCCBr)NC(=O)[C@@H]3CCCN3C(=O)[C@H](Cc3ccccc3)NC(=O)OCc3ccccc3)O[C@@H]1C2 (stereo in doubt; 12) | 7 | – | – | – | – | – | – | – | – | – | – | –
12 | CC1(C)C2CC1[C@]1(C)OB(C(Cc3ccccc3)NC(=O)[C@@H]3CCCN3C(=O)[C@@H](NC(=O)OCc3ccccc3)C(c3ccccc3)c3ccccc3)O[C@@H]1C2 (stereo partly specified) | 130 | 9500 | > 4800 | 130 | 3000 | 21 | 440 | > 48000 | 59 | 5.2 | >50 | Ki (Coagulation factor X): 4300 nM
13 | CC1(C)C2CC1[C@]1(C)OB(C(CCCBr)NC(=O)[C@@H]3CCCN3C(=O)[C@H](Cc3ccccc3)NC(=O)OCc3ccccc3)O[C@@H]1C2 (stereo in doubt; 13) | 15000 | – | – | – | – | – | – | – | – | – | – | –
14 | COCCC[C@@H](NC(=O)[C@@H]1CCCN1C(=O)[C@@H](Cc1ccccc1)NC(=O)OCc1ccccc1)B1O[C@@H]2CC3CC(C3(C)C)[C@]2(C)O1 (stereo in doubt; 9a) [listing 1 of 2 here] | – | – | – | – | – | – | – | – | – | 2.8 | – | –
15 | CCC(C)(C)C(NC(=O)[C@@H]1CCCN1C(=O)[C@H](Cc1ccccc1)NC(=O)OCc1ccccc1)B1O[C@@H]2CC3CC(C3(C)C)[C@]2(C)O1 (stereo partly specified) | 7 | 9500 | 4200 | 7 | 5500 | 152 | 270 | 15000 | 24 | 1.1 | 4 | Ki (Coagulation factor X): 2600 nM
16 | CCCCCC(NC(=O)[C@@H]1CCCN1C(=O)[C@H](Cc1ccccc1)NC(=O)OCc1ccccc1)B1O[C@@H]2CC3CC(C3(C)C)[C@]2(C)O1 (stereo in doubt; 2) | 26 | – | – | – | – | – | – | – | – | – | – | –
17 | CC1(C)C2CC1[C@]1(C)OB(C(Cc3ccccc3)NC(=O)[C@@H]3CCCN3C(=O)[C@H](Cc3ccccc3)NC(=O)OCc3ccccc3)O[C@@H]1C2 (stereo partly specified) | 18 | > 4300 | > 4300 | 18 | 4500 | 11 | 150 | > 4300 | 11 | 0.53 | 2.5 | Ki (Coagulation factor X): 1200 nM
18 | COCCC[C@@H](NC(=O)[C@@H]1CCCN1C(=O)[C@@H](Cc1ccccc1)NC(=O)OCc1ccccc1)B1O[C@@H]2CC3CC(C3(C)C)[C@]2(C)O1 (stereo in doubt; 11) | 120 | – | – | – | – | – | – | – | – | – | – | –
19 | CCC(C)(C)C(NC(=O)[C@@H]1CCCN1C(=O)[C@@H](NC(=O)OCc1ccccc1)C(c1ccccc1)c1ccccc1)B1O[C@@H]2CC3CC(C3(C)C)[C@]2(C)O1 (stereo partly specified) | 82 | > 63000 | > 63000 | 28 | 17000 | 2890 | 560 | > 63000 | 34 | 21 | 50 | Ki (Plasminogen [10]): 17000 nM
20 | COCCCC(NC(=O)[C@@H]1CCCN1C(=O)[C@H](Cc1ccccc1)NC(=O)OCc1ccccc1)B1O[C@@H]2CC3CC(C3(C)C)[C@]2(C)O1 (stereo partly specified) | 11000 | – | – | – | – | – | – | – | – | – | – | –
21 | COCCC[C@@H](NC(=O)[C@@H]1CCCN1C(=O)[C@@H](Cc1ccccc1)NC(=O)OCc1ccccc1)B1O[C@@H]2CC3CC(C3(C)C)[C@]2(C)O1 (stereo in doubt; 10) | 7 | – | – | – | – | – | – | – | – | – | – | –
22 | COCCCC(NC(=O)[C@@H]1CCCN1C(=O)[C@@H](NC(=O)OCc1ccccc1)C(c1ccccc1)c1ccccc1)B1O[C@@H]2CC3CC(C3(C)C)[C@]2(C)O1 (stereo partly specified) | 3 | 34000 | 2400 | 2 | 12000 | 2960 | 54 | 33000 | 4 | 0.63 | 20 | Ki (Coagulation factor X): 7200 nM
23 | CC1(C)C2CC1[C@]1(C)OB(C(CCCBr)NC(=O)[C@@H]3CCCN3C(=O)[C@H](Cc3ccccc3)NC(=O)OCc3ccccc3)O[C@@H]1C2 (stereo in doubt; 14) | 130 | – | – | – | – | – | – | – | – | – | – | –
24 | CC(C)C(NC(=O)[C@@H]1CCCN1C(=O)[C@@H](NC(=O)OCc1ccccc1)C(c1ccccc1)c1ccccc1)B1O[C@@H]2CC3CC(C3(C)C)[C@]2(C)O1 (stereo partly specified) | 19 | – | – | – | – | – | – | – | – | – | – | –
25 | CCCCCCCCC(NC(=O)[C@@H]1CCCN1C(=O)[C@H](Cc1ccccc1)NC(=O)OCc1ccccc1)B1O[C@@H]2CC3CC(C3(C)C)[C@]2(C)O1 (stereo partly specified) | 43 | – | – | – | – | – | – | – | – | 3.9 | >50 | –
26 | COCCC[C@@H](NC(=O)[C@@H]1CCCN1C(=O)[C@@H](Cc1ccccc1)NC(=O)OCc1ccccc1)B1O[C@@H]2CC3CC(C3(C)C)[C@]2(C)O1 (stereo in doubt; 9a) [listing 2 of 2 here] | 7 | 6100 | 2100 | 7 | 7800 | 1210 | 670 | 81000 | 28 | – | 3.4 | Ki (Coagulation factor X): 3100 nM
27 | CCC(C)(C)C(NC(=O)[C@@H]1CCCN1C(=O)[C@H](Cc1ccc2ccccc2c1)NC(=O)OCc1ccccc1)B1O[C@@H]2CC3CC(C3(C)C)[C@]2(C)O1 (stereo partly specified) | – | 370000 | 32000 | 82 | 13000 | 1460 | 2400 | 140000 | 140 | 16 | 110 | Ki (Coagulation factor X): 23000 nM

Reference: ChEMBL document CHEMBL1128727, “Characterization of a class of peptide boronates with neutral P1 side chains as highly selective inhibitors of thrombin” (J Med Chem, 1995)
